Screening results (PubChem)
The list is not random: actives were taken first. Their share in the collection is about 1.6%.
PvdQ inh = P. aeruginosa PvdQ acylase inhibition | purified PvdQ acylase, fluorescence plate reader | inhibition, % at 10 µM | 340,000 tested, 0.063% active; in the data active = inhibition above about 30%, passing the limit was not always enough; inconclusive = no clear call, values can overlap the other calls;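 note: 0% = vehicle neutral wells and 100% = reference inhibitor wells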
RAD54 branch = RAD54 (human) branch migration inhibition; Q92698; RAD54 Holliday junction branch migration, FAM/BHQ fluorescence; inhibition, % at 10.4 µM; 360,000 tested, 0.14% active; AID 602329;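 active = mean normalized replicate activity at least 40 and at least half of replicates scoring 40 or more; inconclusive = only one of the two criteria met; inactive = mean below 40 and under half of replicates reaching 40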;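 note: 0% = median of neutral control wells and 100% = median of positive control wells; inhibitors cause a drop in the FAM fluorescence signal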
SR-BI HDL uptake = blocks mouse SR-BI lipid uptake from DiI-HDL | Q61009 | ldlA[mSR-BI] CHO cells, DiI-HDL uptake fluorescence, 3 h | inhibition, % at 12.5 µM | 320,000 tested, 0.96% active | AID 488896;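 active = mean replicate inhibition of at least 70% and a set share of replicates each scoring 70 or more; inconclusive = meets just one of the two criteria; inactive = fails both criteria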;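 note: 0% = median of neutral control wells and 100% = median of positive control wells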
S100A4 MyoIIA = blocks human S100A4 binding to myosin IIA peptide; S100A4/TAMRA-MyoIIA peptide fluorescence polarization; AID 652163; inhibition, % at 10.7 µM; P26447; 360,000 tested, 0.14% active;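 active = mean inhibition of at least 70% across replicates, with every replicate also reaching that level; inconclusive = mean inhibition reaches 70% but some replicates fall short; inactive = mean inhibition below 70%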
Target sequence (P26447 whole entry, looked up): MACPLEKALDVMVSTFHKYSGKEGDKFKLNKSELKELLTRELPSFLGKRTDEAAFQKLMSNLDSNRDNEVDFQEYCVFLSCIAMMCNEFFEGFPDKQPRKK
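Material: S100A4 monomer protein | Medium: HEPES pH 7.2 with CaCl2, KCl, NaCl, DTT, Triton | Reagent: Labelled myosin peptide probe, 5 nM | Doses: One dose per compound | Times: 5 min incubation before reading | Benchmarks: Neutral control DMSO, positive control TFP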
SR-BI DiI-HDL act = SR-BI HDL lipid transfer activation | CHO ldlA[mSR-BI] cells, DiI-HDL uptake fluorescence, 3 h; 100 = double the neutral-control signal | activation, % at 12.5 µM | AID 504775 | 320,000 tested, 0.096% active;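 active = mean replicate activation of at least 60% and every replicate at or above 60%; inconclusive = mean or all-replicate condition met, but not both; inactive = mean below 60% and not all replicates reaching 60%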;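 note: 0% = median plate neutral-control signal and 100% = twice that signal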
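System: CHO ldlA[mSR-BI] cells / Medium: HEPES-buffered (25 mM, pH 7.4) F12 plus 0.5% BSA / Probe or stimulus: labelled HDL, 10 µg/mL / Doses: single compound concentration, delivered by pin transfer / Schedule: 3 h, 37 °C / Measured by: DiI fluorescence, bottom read / Measure: cell-associated DiI fluorescence as measure of HDL uptake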
dFosB act = activators of mouse delta FosB homodimer. activation, % at 25 µM. purified delta FosB, TAMRA-CDK5 oligo fluorescence polarization; percent of positive-control signal above neutral wells. 340,000 tested, 0.99% active;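 active = mean activation above about 17%, with every replicate also reaching it, limit read from the data, passing the limit was not always enough; inconclusive = only one of the two conditions met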
Target sequence (P13346 whole entry, looked up): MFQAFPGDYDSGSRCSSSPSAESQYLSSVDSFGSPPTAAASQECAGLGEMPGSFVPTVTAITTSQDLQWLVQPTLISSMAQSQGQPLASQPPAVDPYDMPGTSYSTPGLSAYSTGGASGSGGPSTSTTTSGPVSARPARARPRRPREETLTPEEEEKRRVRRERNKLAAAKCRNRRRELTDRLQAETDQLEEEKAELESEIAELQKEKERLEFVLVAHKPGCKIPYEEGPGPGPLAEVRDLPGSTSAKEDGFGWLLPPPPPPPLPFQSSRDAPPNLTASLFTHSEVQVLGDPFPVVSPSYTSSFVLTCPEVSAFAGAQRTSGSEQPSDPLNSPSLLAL
Numbers without * were called inactive; u = inconclusive; x = not tested or not shown.

SMILES	PvdQ inh	RAD54 branch	SR-BI HDL uptake	S100A4 MyoIIA	SR-BI DiI-HDL act	dFosB act
Cc1ncc(CO)c(/C=N/NC(=O)c2cc3c(s2)CCCC3)c1O	24	x	104*	-2	-104	-28
CC(=O)Nc1ccc(NC(=O)C(=O)NCC(c2ccco2)N2CCc3ccccc32)cc1 (stereo unspecified)	5	-1	13	-4	-13	1
CO[C@H]1CN(C)C(=O)c2cc(NS(=O)(=O)c3cn(C)cn3)ccc2OC[C@H](C)N(CC2CC2)C[C@H]1C	x	-5	x	-11	x	x
O=c1[nH]c(=S)[nH]c2c1C(c1ccc(Br)cc1)c1c([nH]c(=S)[nH]c1=O)O2	-9	56*	-360	-4	u	-13
C/C(=N/NC(=O)c1cccs1)c1c(C)[nH]n(-c2nc3ccccc3s2)c1=O	-1	6	107*	-2	-107	-3
C[C@H](CO)N1C[C@H](C)[C@H](CN(C)C(=O)Nc2ccc(F)cc2)Oc2c(NC(=O)c3ccncc3)cccc2C1=O	x	-8	x	-4	x	x
Cc1ccc(NC(=O)c2cc(-c3ccc(C)c(C)c3O)n[nH]2)cc1C	9	1	11	-8	-11	23*
COc1ccc(NC(=O)Nc2ccc3c(c2)[C@@H]2C[C@H](CC(=O)NCCc4ccccc4)O[C@@H](CO)[C@@H]2O3)cc1	x	2	x	-1	x	x
Cc1ccc(C(=O)N/N=C/c2cccc(OC(=O)/C=C/c3ccco3)c2)cn1	-2	x	-4	-5	4	-19
Nc1ccccc1Nc1ccc([N+](=O)[O-])cc1[N+](=O)[O-]	-5	x	-15	-4	15	-4
Cc1c(C(=O)OCC(O)=C(C#N)c2nc3ccccc3[nH]2)oc2ccc(Br)cc12	4	x	-11	-6	11	-1
CCN1CCN(c2ccc(NC(=O)c3ccc(Br)o3)cc2)CC1	-6	1	-11	-8	11	1
NC(=S)NN=C1CCCCCCCCCC1	-8	-3	76*	12	-76	-1
COc1cc(/C=C/C(=O)Nc2ccncc2)cc(OC)c1OC	-33	x	36	x	-36	2
CCOc1cccc(NC(=O)C2CC(=O)N(C)C(=Nc3cccc(F)c3)S2)c1 (stereo unspecified)	-14	6	73*	1	-73	-21
O=C(N/N=C/c1cccn1-c1ccc(O)cc1)c1cccc2ccccc12	5	-4	77*	7	-77	22*
COc1cc(C(=O)Nc2ccc(N3CCCS3(=O)=O)cc2)c([N+](=O)[O-])cc1OC	10	-3	81*	-4	-81	-8
COc1cc2c(cc1NC(=O)c1cccc(F)c1)CCCC2	0	0	76*	x	-76	7
Cc1cccc(S(=O)(=O)N[C@H]2CC[C@@H](CCn3cc(-c4ccccn4)nn3)O[C@H]2CO)c1	x	-10	x	25	x	x
C[C@@H]1CCCCO[C@H](CN(C)C(=O)NC2CCCCC2)[C@@H](C)CN([C@@H](C)CO)C(=O)c2cc(NC(=O)Nc3ccc(C(F)(F)F)cc3)ccc2O1	x	5	x	143*	x	x
COc1ccc(NC(=O)c2cccs2)cc1	-3	-6	-6	x	6	-10
COC(=O)N/N=C/c1cc(Cl)c(OCc2ccc(F)cc2)c(OC)c1	8	-4	34	x	-34	6
O=C(/C=C/c1ccco1)Oc1cc(Br)cc(/C=N/NC(=O)c2ccccc2O)c1	13	-8	134*	x	-134	-14
O=C(C[C@H]1CC[C@@H]2[C@H](COC[C@H](O)CN2C(=O)Nc2ccccc2)O1)NCCc1ccncc1	x	-8	x	1	x	x
C[C@@H]1CN([C@@H](C)CO)C(=O)c2cc(-c3ccc(F)cc3)cnc2O[C@@H]1CN(C)Cc1cncnc1	x	-17	x	6	x	x
SMILES	PvdQ inh	RAD54 branch	SR-BI HDL uptake	S100A4 MyoIIA	SR-BI DiI-HDL act	dFosB act
C[C@H]1CN([C@@H](C)CO)C(=O)c2cccc(NC(=O)Nc3ccc(C(F)(F)F)cc3)c2O[C@@H]1CN(C)Cc1ccc(Cl)c(Cl)c1	-9	-10	75*	4	-75	u
CO[C@H]1CN(C)C(=O)c2ccc(NC(C)=O)cc2OC[C@H](C)N(CCc2ccccc2)C[C@H]1C	x	-4	x	6	x	x
O=C1c2c(O)ccc(O)c2C(=O)c2c(NCCNCCO)ccc(NCCNCCO)c21	-15	122*	8	6	-8	-276
CCCN1CCc2c(sc(NC(=O)c3ccc(S(=O)(=O)N(C)c4ccccc4)cc3)c2C(=O)NC)C1	-6	-14	29	3	-29	u
CC(=O)N1CCN(c2cc(N3CCCC3)c(F)cc2[N+](=O)[O-])CC1	7	3	58	1	-58	-5
CCOC(=O)c1cc2nc(Nc3ccc(OC)cc3)sc2s1	-10	-5	72*	x	-72	-2
COc1ccc(NC(=O)C(CC(C)C)NC(=O)C2CCCCC2)c(OC)c1 (stereo unspecified)	4	-10	82*	16	-82	1
COc1ccc(OC)c(NC(=O)c2cc(-c3cc(C)ccc3O)n[nH]2)c1	-10	-3	76*	-1	-76	-1
Cc1noc(C)c1NC(=O)Nc1ccc2c(c1)C(=O)N([C@H](C)CO)C[C@@H](C)[C@H](CN(C)Cc1ccc(Oc3ccccc3)cc1)O2	x	17	x	-19	x	x
C[C@H](CO)N1C[C@H](C)[C@@H](CN(C)S(=O)(=O)c2ccccc2)OCc2ccccc2-c2ccccc2C1=O	x	3	x	3	x	x
COc1ccc(CN(C)C[C@@H]2Oc3ccc(NC(=O)Nc4ccc(OC)cc4)cc3C(=O)N([C@H](C)CO)C[C@@H]2C)cc1	x	-2	x	-13	x	x
Cc1cc(/C=N/NC(=O)COc2cccc3cccnc23)c(C)n1-c1ccc(O)cc1	-3	x	-9	x	9	2
N#Cc1ccc(C(=O)NC(=S)NC2CCCCC2)cc1	-12	-2	33	-1	-33	-12
CCCNC(=O)C[C@@H]1CC[C@H]2[C@@H](COc3ccc(NC(=O)c4cccc(F)c4)cc3C(=O)N2C)O1	x	-1	x	-5	x	x
COc1cccc(/C=N/NC(=O)c2cc3cc([N+](=O)[O-])ccc3s2)c1O	-6	-8	126*	-1	-126	41*
CCC(=O)N1[C@H](CO)[C@H](c2ccc(-c3ccccc3OC)cc2)[C@H]1CNC(C)=O	x	x	x	-3	x	x
Cn1cccc1C(=O)NC(=O)COC(=O)c1cc(S(=O)(=O)N2CCCCC2)ccc1Cl	-1	9	81*	5	-81	-2
Cc1[nH]n(-c2ccccc2)c(=O)c1/C=N/NC(=O)c1cccc(F)c1	12	-2	132*	8	-132	-5
COc1cccc(CNC(=O)C[C@H]2CC[C@@H]3[C@@H](COc4ccc(NC(C)=O)cc4C(=O)N3C)O2)c1	x	-1	x	x	x	x
COc1ccc(C2C(=O)c3ccccc3C2=Nc2ccc(Br)cc2)cc1 (stereo unspecified)	-2	3	94*	4	-94	-6
